Data reported in PubChem BioAssay.
Active and inactive are the calls of the source.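 How the source made its calls: active means current rise at least 3 SD above the untreated control mean in each of two repeat wells; inactive means the rest.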

biological target: Potassium voltage-gated channel subfamily KQT member 1 (Homo sapiens) (UniProt P51787); test: KCNQ1 activators by electrophysiology – IonWorks patch clamp, KCNQ1-CHO cells, orthogonal assay for KCNQ1 potentiator project, confirmation (AID 493184); conditions: automated patch clamp current, at 10 µM
Summary of the method: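 Assay system – CHO cells carrying KCNQ1 · Medium – pH 7.4 external bath · Probe or stimulus – depolarizing pulse to +40 mV from -90 mV · Compound dosing – one dose, 10 µM final · Measured by – automated perforated-patch electrophysiology · Measure – % potentiation of steady-state current relative to pre-compound · Repeats – two replicates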

Potassium voltage-gated channel subfamily KQT member 1 (Homo sapiens), sequence (P51787 whole entry, looked up): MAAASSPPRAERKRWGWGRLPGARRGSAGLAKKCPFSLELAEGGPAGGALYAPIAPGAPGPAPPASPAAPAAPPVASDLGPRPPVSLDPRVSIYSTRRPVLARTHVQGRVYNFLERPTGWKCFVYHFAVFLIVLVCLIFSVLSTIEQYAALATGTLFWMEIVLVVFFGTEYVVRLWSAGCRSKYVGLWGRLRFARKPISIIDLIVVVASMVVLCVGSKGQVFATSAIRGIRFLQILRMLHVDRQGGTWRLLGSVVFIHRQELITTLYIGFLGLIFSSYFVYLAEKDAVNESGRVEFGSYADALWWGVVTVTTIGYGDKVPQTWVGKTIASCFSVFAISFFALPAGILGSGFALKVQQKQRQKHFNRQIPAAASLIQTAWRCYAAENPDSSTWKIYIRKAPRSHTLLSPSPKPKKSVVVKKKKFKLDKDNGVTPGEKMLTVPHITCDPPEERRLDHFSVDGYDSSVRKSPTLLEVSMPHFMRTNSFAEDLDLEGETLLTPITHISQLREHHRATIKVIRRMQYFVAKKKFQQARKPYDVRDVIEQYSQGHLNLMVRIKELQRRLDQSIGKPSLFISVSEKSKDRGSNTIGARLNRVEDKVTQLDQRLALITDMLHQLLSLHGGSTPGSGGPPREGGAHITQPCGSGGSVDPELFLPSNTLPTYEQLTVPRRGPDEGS

outcome, inactive:
Cc1nn(C)c(C(=O)NC(=S)Nc2ccc([N+](=O)[O-])cc2)c1Cl
O=C(Nc1cc([N+](=O)[O-])ccc1N1CCCC1)c1cccs1
Fc1ccc(/C=N/NC(=S)Nc2ccc(Cl)cc2)cc1F
Cc1ccc(NC2=C(NC(=O)c3ccccc3)C(=O)c3ccccc3C2=O)cc1Cl
CCCC(=O)n1nc(-c2ccccc2)nc1N
O=C(NC(=S)N1CCN(c2ccccc2)CC1)c1ccccc1
N#C/C=C1/NC(=O)c2ccccc2S1
COc1ccc(CN(C)CC(=O)Nc2ccc(Cl)cc2C(F)(F)F)c(OC)c1
CCN(CC)C(=S)NC(=O)c1ccc(OC)c(Br)c1
Cc1cc(/C=C2\C(=N)N3N=C(C(C)C)SC3=NC2=O)c(C)n1Cc1ccccc1
CCOC(=O)C1=NN(C(=O)c2ccc(OC)cc2)C(O)(c2ccc(Cl)cc2)C1 (stereo not given)
CC(CCc1ccccc1)NC(=O)c1ccccc1C(=O)O (stereo not given)
CSc1nc(C)c2c(n1)N(c1ccc(C(C)C)cc1)CC2
CC(/C=C1\SC(=S)N(NS(=O)(=O)c2ccccc2)C1=O)=C\c1ccccc1
CCOC(=O)Cc1cc(=O)n2[nH]c(C)c(-c3ccc(Cl)cc3)c2n1
Cc1[nH]n2c(=O)cc(C(C)(C)C)nc2c1-c1ccccc1
COc1cccc(/C=N/n2c(-c3cccs3)n[nH]c2=S)c1
CCOc1ccccc1NC(=O)CCC(=O)Nc1ccccc1OCC
Cc1ccccc1-c1nc(Cc2ccc(Cl)cc2)no1
CCC(O)C1CCN(Cc2cn(Cc3ccccc3)nc2-c2cc3ccccc3o2)CC1 (stereo not given)
CCOc1ccccc1NC(=O)C(=O)CC(=O)c1ccc(OC)cc1
Cc1cc(/C=N/NC(=O)c2cccs2)c(C)n1-c1ccccc1
O=C(NC(=S)N1CCN(Cc2ccc3c(c2)OCO3)CC1)c1cccc(Br)c1
Cc1ccc(C(=O)NC(=S)N(C)Cc2ccccc2)cc1
S=c1[nH]nc(CSc2nc3ccccc3s2)n1C1CCCCC1
CN1C(=O)/C(=N\OC(=O)c2cccc3ccccc23)c2ccccc21
CS(=O)(=O)c1ccc(C(=O)OCc2nnc(-c3ccc(Cl)cc3)o2)cc1[N+](=O)[O-]
CCC1(c2ccc(Cl)cc2)NC(=S)N(c2ccccc2)N1 (stereo not given)
CC1=C(C)/C(=N\OS(=O)(=O)c2ccccc2)C=CC1=O
C=CCn1c(=S)[nH]c2sc3c(c2c1=O)CCCC3
CSc1nnc(-c2ccccc2)o1
Cc1ccc(Cl)cc1NC(=S)N/N=C/c1cccc2ccccc12
Cc1cc(C)n(CCNS(=O)(=O)c2ccccc2)n1
CCN1C(=O)/C(=C/c2ccc(OCc3ccc(C(=O)O)cc3)c(Cl)c2)NC1=S
O=C(NC(=S)Nc1ccccc1N1CCOCC1)c1cccc([N+](=O)[O-])c1
CCc1ccc2c(c1)c(N=NC1=NC(=O)CS1)c(O)n2C
O=C(NC(=S)Nc1cccnc1)c1cc2ccccc2o1
CC(C)(C)NC(=O)CN(C(=O)CNC(=O)c1cccs1)c1ccc2c(c1)OCCO2
CCc1ccc(/C=N/NC(=O)Cc2cccn2C)cc1
O=C(Nc1nnc(-c2ccc3c(c2)CCCC3)o1)c1ccccc1Cl
